Results on 5 compounds are retold here after ChEMBL document CHEMBL5036319, “Discovery of Novel Benzothiazepinones as Irreversible Covalent Glycogen Synthase Kinase 3β Inhibitors for the Treatment of Acute Promyelocytic Leukemia” (J Med Chem, 2021).

Each structure is given as a SMILES string. Calls of active or inactive are those of the source. No cut-off for these calls is given here.

The target of data set [1] is T1, Glycogen synthase kinase-3 beta (Homo sapiens, UniProt P49841). In words: Inhibition of recombinant human GSK-3beta using GS-2 peptide as substrate incubated for 30 mins in presence of ATP by kinase-glo luminescence assay. In general terms: Kinase-Glo measures the ATP left after a reaction by luminescence.
Target sequence in this assay (P49841 whole entry): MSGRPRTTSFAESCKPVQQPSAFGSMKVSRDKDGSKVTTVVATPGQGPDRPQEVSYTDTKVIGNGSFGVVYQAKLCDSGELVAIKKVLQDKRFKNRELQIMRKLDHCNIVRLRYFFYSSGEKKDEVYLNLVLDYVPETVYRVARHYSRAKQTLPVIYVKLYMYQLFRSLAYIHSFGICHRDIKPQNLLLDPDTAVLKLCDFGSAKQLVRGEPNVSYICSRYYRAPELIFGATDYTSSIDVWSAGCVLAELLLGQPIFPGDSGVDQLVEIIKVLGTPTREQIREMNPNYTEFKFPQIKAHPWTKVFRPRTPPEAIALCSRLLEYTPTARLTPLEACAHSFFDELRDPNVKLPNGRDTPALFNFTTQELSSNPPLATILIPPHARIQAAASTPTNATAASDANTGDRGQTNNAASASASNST
Another data set concerns NB-4. In words: Cytotoxicity against human NB-4 cells assessed as reduction in cell viability measured after 24 hrs by CCK-8 assay. The class given is functional, cell-based. The settings on record: NB-4, 24 h. Put shortly:
(§1)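 Cells were grown in RPMI-1640 or high-glucose DMEM with 10% FBS at 37 °C, 5% CO2, and seeded at 3 × 10^4 cells/well. Exposure was 24 h across serial concentrations (0−1000 μM in the screen). […] Three independent experiments, mean ± SEM.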
(Tetrazolium assays rely on reduction of a dye to a coloured formazan, in cell work by metabolically active cells.)

The test system of the next data set is MOLT-4. In words: Cytotoxicity against human MOLT-4 cells assessed as reduction in cell viability measured after 24 hrs by CCK-8 assay. The settings on record: MOLT-4, 24 h. The class given is functional, cell-based. Put shortly: as §1
A further data set has as its system HL-60. In words: Cytotoxicity against human HL-60 cells assessed as reduction in cell viability measured after 24 hrs by CCK-8 assay. The class given is functional, cell-based. The settings on record: HL-60, 24 h. Put shortly: as §1
For the next data set, the system named is Raji. In words: Cytotoxicity against human Raji cells assessed as reduction in cell viability measured after 24 hrs by CCK-8 assay. Format: functional, cell-based. Put shortly: as §1
In data set [2] the target is Vascular endothelial growth factor receptor 1 (Homo sapiens) (UniProt P17948). In words: Inhibition of Flt-1 (unknown origin) at 100 uM incubated for 60 mins by ELISA relative to control. The gist of the method: (§2)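 Tyrosine kinase ELISA on plates precoated with poly(Glu,Tyr) 4:1 substrate. Reaction used 10 μM ATP in buffer (50 mM HEPES pH 7.4, 50 mM MgCl2, 0.5 mM MnCl2, 0.2 mM Na3VO4, 1 mM DTT) with compound in 1% DMSO. Purified kinase started the reaction, 60 min at 37 °C. Detection by anti-phosphotyrosine PY99 then HRP anti-mouse IgG with o-phenylenediamine/H2O2. Read at 490 nm; inhibition = [1 − A490/A490 control] × 100%.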
(An ELISA detects its analyte on a solid surface through an enzyme-linked reagent.)

Data set [3] concerns the target Vascular endothelial growth factor receptor 2 (Homo sapiens) (UniProt P35968). In words: Inhibition of KDR (unknown origin) at 100 uM incubated for 60 mins by ELISA relative to control. The gist of the method:
as §2

Data set [4] deals with Fibroblast growth factor receptor 1 (Homo sapiens) (UniProt P11362). In words: Inhibition of FGFR1 (unknown origin) at 100 uM incubated for 60 mins by ELISA relative to control. The gist of the method: as §2
Data set [5] deals with Platelet-derived growth factor receptor alpha (Homo sapiens) (UniProt P16234). In words: Inhibition of PDGFRalpha (unknown origin) at 100 uM incubated for 60 mins by ELISA relative to control. Put shortly:
as §2

Data set [6] concerns the target Platelet-derived growth factor receptor beta (Homo sapiens) (UniProt P09619). In words: Inhibition of PDGFRbeta (unknown origin) at 100 uM incubated for 60 mins by ELISA relative to control. Put shortly: as §2
Data set [7] addresses Mast/stem cell growth factor receptor Kit (Homo sapiens) (UniProt P10721). In words: Inhibition of c-Kit (unknown origin) at 100 uM incubated for 60 mins by ELISA relative to control. The gist of the method:
as §2

For data set [8], the target named is Proto-oncogene tyrosine-protein kinase receptor Ret (Homo sapiens) (UniProt P07949). In words: Inhibition of RET (unknown origin) at 100 uM incubated for 60 mins by ELISA relative to control. Put shortly:
as §2

In data set [9] the target is Receptor tyrosine-protein kinase erbB-4 (Homo sapiens) (UniProt Q15303). In words: Inhibition of ERBB4 (unknown origin) at 100 uM incubated for 60 min by ELISA relative to control. The gist of the method: as §2
Data set [10] deals with T1, Glycogen synthase kinase-3 beta. In words: Non-competitive inhibition of recombinant human GSK-3beta using GS-2 peptide as substrate at 2 to 4 uM incubated for 10 mins in presence of varying levels of ATP by double reciprocal plot analysis. The settings on record: dose 2-4 µM.
Target sequence in this assay (P49841 whole entry, looked up): as the sequence (P49841 whole entry) above
For data set [11] the target is unchanged. In words: Non-competitive inhibition of recombinant human GSK-3beta at 2 to 4 uM using varying concentration of GS-2 as substrate incubated for 10 mins in presence of ATP by double reciprocal plot analysis. The settings on record: dose 2-4 µM.
Target sequence in this assay (P49841 whole entry, looked up): as the sequence (P49841 whole entry) above
For data set [12] the target is unchanged. In words: Irreversible inhibition of recombinant human GSK-3beta preincubated for upto 10 mins by double reciprocal plot analysis. The settings on record: time min <=10, TDE = time-dependent effect. The gist of the method: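 Irreversibility tested in the Kinase-Glo GSK-3β assay. Inhibitor at 6.25 and 12.5 μM was preincubated with enzyme for 0, 5 or 10 min. Each point is the mean of two separate experiments done in triplicate.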
Target sequence in this assay (P49841 whole entry, looked up): as the sequence (P49841 whole entry) above

The nature of data set [13]: Thiol reactivity of compound with mercaptoethanol measured after 24 hrs by 1H-NMR analysis. The class given is physicochemical.
The target of data set [14] is Glycogen synthase kinase-3 alpha (Homo sapiens) (UniProt P49840). In words: Inhibition of recombinant human GSK-3alpha at 100 uM by mobility shift assay relative to control.
The test system of the next data set is NB4-DR1. In words: Antiproliferative activity against human NB4-DR1 cells assessed as reduction in cell viability incubated for 24 hrs by CCK-8 assay. The class given is functional, cell-based. The settings on record: NB4-DR1, 24 h. The gist of the method: as §1
The nature of data set [15]: Cytotoxicity against human L02 cells assessed as cell viability at 0 to 50 uM incubated for 24 hrs by CCK-8 assay relative to control. Format: cell-based. The settings on record: dose 0-50 µM, read-out: Activity. Put shortly:
(§3)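 HUVEC and LO2 normal cells were cultured in RPMI-1640 or DMEM with 10% FBS at 37 °C, 5% CO2, and seeded at 3 × 10^4 cells/well. They were exposed for 24 h to graded concentrations. CCK-8 incubation was 3 h at 37 °C, with A450 read and viability expressed versus untreated control. Three independent experiments, mean ± SEM.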

Data set [16] is described as follows: Cytotoxicity against HUVEC assessed as cell viability at 0 to 50 uM incubated for 24 hrs by CCK-8 assay relative to control. The class given is cell-based. The settings on record: human, dose 0-50 µM, read-out: Activity. Put shortly:
as §3

Data set [17] deals with Casein kinase 2 (Homo sapiens) (UniProt P67870+P68400+P19784+Q8NEV1). In words: Inhibition of CK2 (unknown origin) at 100 uM incubated for 60 mins by Millipore Kinase Profiler service relative to control.
A further data set is filed under the species Homo sapiens. In words: Inhibition of PKA (unknown origin) at 100 uM incubated for 60 mins by Millipore Kinase Profiler service relative to control.
Data set [18] concerns the target Fibroblast growth factor receptor 1 (Homo sapiens) (UniProt P11362). In words: Inhibition of FGFR1 (unknown origin) incubated for 60 mins by ELISA. The settings on record: dose 100.0 µM.

Chain of Vascular endothelial growth factor receptor 1 (Homo sapiens) (P17948 whole entry): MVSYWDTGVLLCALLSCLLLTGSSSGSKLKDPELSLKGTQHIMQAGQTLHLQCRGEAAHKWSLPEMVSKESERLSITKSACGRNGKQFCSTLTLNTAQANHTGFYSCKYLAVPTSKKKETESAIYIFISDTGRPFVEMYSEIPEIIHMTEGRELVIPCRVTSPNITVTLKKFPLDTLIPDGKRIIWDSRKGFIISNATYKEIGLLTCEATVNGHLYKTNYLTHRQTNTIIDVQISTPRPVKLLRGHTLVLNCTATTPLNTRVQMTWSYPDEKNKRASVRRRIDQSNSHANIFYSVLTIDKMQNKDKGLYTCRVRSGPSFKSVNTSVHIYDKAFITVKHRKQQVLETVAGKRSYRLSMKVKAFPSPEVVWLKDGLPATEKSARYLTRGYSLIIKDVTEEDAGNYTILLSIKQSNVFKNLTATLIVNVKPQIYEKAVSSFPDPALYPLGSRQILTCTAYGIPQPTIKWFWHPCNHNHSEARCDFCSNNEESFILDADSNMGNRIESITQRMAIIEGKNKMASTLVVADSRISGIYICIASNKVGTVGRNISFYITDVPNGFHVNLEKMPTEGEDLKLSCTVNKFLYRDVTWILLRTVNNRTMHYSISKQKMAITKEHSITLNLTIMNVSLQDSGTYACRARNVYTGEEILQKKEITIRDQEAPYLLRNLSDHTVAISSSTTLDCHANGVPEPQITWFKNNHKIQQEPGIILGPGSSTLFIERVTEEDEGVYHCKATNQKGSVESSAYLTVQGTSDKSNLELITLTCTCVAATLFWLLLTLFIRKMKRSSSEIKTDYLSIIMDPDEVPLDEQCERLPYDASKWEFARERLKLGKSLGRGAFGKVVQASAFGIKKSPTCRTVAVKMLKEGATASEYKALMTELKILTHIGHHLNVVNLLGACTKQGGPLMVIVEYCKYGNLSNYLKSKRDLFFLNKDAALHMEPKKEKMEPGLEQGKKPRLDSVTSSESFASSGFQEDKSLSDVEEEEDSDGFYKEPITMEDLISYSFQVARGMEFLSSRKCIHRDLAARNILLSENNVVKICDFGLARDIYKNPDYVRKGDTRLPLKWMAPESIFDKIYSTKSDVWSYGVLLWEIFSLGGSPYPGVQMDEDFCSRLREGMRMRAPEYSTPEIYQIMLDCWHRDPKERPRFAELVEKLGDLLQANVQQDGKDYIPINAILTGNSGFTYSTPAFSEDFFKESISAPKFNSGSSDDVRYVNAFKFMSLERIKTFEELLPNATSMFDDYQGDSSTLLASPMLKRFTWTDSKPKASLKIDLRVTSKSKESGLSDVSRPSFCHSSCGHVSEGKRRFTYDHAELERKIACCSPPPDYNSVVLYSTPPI
Chain of Receptor tyrosine-protein kinase erbB-4 (Homo sapiens) (Q15303 whole entry): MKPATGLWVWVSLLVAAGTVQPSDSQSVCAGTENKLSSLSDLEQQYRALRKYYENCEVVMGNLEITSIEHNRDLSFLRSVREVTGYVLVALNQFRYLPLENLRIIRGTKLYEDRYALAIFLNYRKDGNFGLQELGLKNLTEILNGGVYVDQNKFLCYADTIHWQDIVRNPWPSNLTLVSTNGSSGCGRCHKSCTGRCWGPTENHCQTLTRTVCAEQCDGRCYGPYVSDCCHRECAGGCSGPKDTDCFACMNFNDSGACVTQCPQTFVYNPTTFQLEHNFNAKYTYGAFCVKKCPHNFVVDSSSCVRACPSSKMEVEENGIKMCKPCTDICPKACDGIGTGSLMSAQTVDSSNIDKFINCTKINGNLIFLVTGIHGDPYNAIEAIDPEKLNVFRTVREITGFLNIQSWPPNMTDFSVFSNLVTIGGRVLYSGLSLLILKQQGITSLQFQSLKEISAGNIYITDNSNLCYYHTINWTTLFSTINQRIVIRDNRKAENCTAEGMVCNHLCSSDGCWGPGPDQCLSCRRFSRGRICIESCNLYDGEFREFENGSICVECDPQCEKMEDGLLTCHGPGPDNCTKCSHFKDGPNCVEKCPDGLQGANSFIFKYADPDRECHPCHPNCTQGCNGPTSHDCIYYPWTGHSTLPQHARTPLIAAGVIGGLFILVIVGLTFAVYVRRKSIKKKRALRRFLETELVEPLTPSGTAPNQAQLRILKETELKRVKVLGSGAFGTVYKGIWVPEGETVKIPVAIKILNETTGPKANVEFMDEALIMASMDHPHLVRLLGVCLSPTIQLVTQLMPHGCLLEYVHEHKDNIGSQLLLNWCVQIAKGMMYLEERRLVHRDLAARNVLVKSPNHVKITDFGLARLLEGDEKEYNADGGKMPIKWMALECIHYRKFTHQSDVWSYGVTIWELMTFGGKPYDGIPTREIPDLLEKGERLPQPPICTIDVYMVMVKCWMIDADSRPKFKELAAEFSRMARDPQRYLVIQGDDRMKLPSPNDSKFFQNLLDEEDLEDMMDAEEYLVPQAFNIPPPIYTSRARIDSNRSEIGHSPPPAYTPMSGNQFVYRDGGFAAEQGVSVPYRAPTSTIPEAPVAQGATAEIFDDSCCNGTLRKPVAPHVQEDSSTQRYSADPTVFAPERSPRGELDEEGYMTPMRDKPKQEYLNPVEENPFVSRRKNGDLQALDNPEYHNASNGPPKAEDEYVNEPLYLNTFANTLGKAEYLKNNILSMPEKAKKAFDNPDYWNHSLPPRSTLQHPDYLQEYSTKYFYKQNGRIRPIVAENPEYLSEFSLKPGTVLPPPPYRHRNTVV
Chain of Mast/stem cell growth factor receptor Kit (Homo sapiens) (P10721 whole entry): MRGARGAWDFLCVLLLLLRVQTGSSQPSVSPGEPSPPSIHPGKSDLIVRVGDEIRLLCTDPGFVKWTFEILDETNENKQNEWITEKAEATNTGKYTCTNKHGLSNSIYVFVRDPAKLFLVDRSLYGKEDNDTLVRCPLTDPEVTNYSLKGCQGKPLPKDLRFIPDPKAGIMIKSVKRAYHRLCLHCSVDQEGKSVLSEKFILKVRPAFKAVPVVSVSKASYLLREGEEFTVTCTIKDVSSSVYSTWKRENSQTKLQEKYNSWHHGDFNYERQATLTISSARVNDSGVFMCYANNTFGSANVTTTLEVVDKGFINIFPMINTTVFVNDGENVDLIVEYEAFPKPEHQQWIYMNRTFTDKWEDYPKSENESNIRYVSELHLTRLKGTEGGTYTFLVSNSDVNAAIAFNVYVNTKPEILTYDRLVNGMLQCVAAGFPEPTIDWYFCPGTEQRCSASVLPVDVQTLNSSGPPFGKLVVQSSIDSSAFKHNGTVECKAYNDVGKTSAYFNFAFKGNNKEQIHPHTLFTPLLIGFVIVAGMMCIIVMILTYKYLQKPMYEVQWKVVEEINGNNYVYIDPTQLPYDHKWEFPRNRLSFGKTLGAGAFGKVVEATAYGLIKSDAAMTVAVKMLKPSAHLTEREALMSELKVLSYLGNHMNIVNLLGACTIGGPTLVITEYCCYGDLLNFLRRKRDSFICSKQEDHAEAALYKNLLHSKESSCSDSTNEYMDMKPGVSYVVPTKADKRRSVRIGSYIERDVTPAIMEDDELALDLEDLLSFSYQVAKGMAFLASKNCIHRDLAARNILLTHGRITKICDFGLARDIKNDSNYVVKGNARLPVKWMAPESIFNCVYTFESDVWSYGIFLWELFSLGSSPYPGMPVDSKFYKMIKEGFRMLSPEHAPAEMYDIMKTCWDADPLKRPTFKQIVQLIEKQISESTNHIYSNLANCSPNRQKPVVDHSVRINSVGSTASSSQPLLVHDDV
Chain of Fibroblast growth factor receptor 1 (Homo sapiens) (P11362 22-822 limits assumed): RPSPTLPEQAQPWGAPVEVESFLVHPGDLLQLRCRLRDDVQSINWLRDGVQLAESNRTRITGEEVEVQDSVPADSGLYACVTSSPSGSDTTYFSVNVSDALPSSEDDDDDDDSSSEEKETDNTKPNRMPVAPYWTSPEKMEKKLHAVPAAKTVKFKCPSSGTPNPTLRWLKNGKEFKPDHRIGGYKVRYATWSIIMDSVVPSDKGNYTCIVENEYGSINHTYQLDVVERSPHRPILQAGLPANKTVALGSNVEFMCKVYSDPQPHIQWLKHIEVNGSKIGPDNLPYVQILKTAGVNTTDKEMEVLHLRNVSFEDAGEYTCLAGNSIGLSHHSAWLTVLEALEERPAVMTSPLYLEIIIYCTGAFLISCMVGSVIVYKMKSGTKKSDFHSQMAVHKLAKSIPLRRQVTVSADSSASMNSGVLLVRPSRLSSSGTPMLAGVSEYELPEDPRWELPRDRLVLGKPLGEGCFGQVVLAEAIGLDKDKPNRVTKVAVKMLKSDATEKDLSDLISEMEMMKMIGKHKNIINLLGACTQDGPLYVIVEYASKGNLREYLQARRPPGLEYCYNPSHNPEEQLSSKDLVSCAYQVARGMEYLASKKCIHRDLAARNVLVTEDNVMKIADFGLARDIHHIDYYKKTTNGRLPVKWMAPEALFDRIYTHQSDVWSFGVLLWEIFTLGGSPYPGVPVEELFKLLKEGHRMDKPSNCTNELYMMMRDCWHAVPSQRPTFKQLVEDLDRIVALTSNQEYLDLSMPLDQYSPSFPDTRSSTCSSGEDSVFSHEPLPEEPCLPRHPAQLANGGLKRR

A word on the IC50: it is the concentration that inhibits the measured activity by half. Usually inhibition stands for the change of the read-out against control, counted positive when it falls. In the case of `C=CC(=O)N1C(=O)CC(c2ccccc2)Sc2ccccc21` (stereo not given), the IC50 in data set [1] worked out at 6.6 µM; in the data set on NB-4, 35.5 µM; with MOLT-4 it was 85.9 µM; in the data set with HL-60, 97.4 µM; with Raji it was 74 µM. The inhibition in [2] turned out to be 1.7%; in data set [3] it was 0%; in data set [4], 0%; in data set [5], 6.5%; in data set [6], 2.7%; in data set [7] it was 26.9%. Also, the values for the inhibition in data set [8], in data set [9] and in data set [12] were 0%, 0% and “Tde”, respectively. The inhibition entry in data set [10] and in data set [11] was “Active” each time. Further, the Drug metabolism entry in [13] was “Metabolite_Detected”.

Turning to `C=CC(=O)N1C(=O)CC(c2ccc(Cl)cc2)Sc2ccccc21` (stereo not given), the half-maximal inhibitory concentration (IC50) in data set [1] amounted to 6.7 µM; with NB-4, 22.6 µM; in the data set on MOLT-4, 82.4 µM; in the data set with HL-60, 95.7 µM; with Raji it was 18.4 µM; in the data set on NB4-DR1 it was 48.3 µM. The inhibition in [14] came out at 46.7%; in [2] it was 7.4%; in [3], 0%; in [4], 88.3%; in [5], 11.1%; in data set [6] it was 0%. The inhibition in data set [7] came out at 14%; in [8] it was 73.9%; in data set [9] it was 0%; in data set [17] it was 8%; in the data set listed under Homo sapiens it was 7%. Further, the viability at 24 h, up to 50 µM in data set [15] and in data set [16] was more than 80% each time.

In data set [18], `Cc1ccc(C(=O)Nc2ccc(CN3CCN(C)CC3)c(C(F)(F)F)c2)cc1C#Cc1cnc2cccnn12` displayed a concentration for half-maximal inhibition (IC50) of 0.0007 µM.

With `C=CC(=O)N1C(=O)CC(c2ccc(C(=O)OC)cc2)Sc2ccccc21` (stereo not given), the IC50 in [1] worked out at 6 µM; in the data set on NB-4, 24.4 µM; with MOLT-4, 79.6 µM; in the data set with HL-60 it was 102 µM; with Raji it was 89.6 µM; with NB4-DR1, 93.1 µM. For the same compound, the viability at 24 h, up to 50 µM in [15] and in data set [16] was more than 80% in each case.

`C=CC(=O)N1C(=O)CC(c2cccs2)Sc2ccccc21` (stereo not given): the IC50 in data set [1] is 4.9 µM; in the data set on NB-4, 765 µM; in the data set with MOLT-4 it was 557 µM; with HL-60, 695 µM; in the data set with Raji it was 659 µM. Moreover, the inhibition in [2] stood at 0%; in data set [3], 3.1%; in [4], 18.8%; in data set [5] it was 0%; in data set [6], 7.8%; in data set [7] it was 26.3%. The inhibition in data set [8] amounted to 0%; in data set [9], 0%; in data set [17] it was 0%; in the data set filed under Homo sapiens it was 22%.
